# Compound activity: PubChem BioAssay, several laboratories
# Yeast lifespan up: compounds extending yeast replicative lifespan, primary screen, S. cerevisiae, OD615; inhibition of the nicotinamide effect, % at 10 µM; actives 0.68% (n = 130,000); S. cerevisiae growth with nicotinamide; deaD strain in restrictive glucose medium;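 active = inhibition above a set limit, placed 3 SD over the median of all compounds, cut at about 26% in these data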;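 note: 0% = nicotinamide-treated wells and 100% = cells grown without nicotinamide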
#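 System: DeaD-strain S. cerevisiae / Buffer or medium: CSMM-D, restrictive glucose (dextrose) synthetic minimal medium / Probe or stimulus: nicotinamide, 1.5 mM, co-present with compound / Compound: one concentration, 10 µM, DMSO 0.25% / Incubation: 48 h compound exposure at 30 °C, humidified / Technique: optical density (absorbance) at 615 nm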
# RAM network inh: inhibitors of the yeast RAM network, primary screen, dse1pr::URA3 reporter, 5-FOA selection; S. cerevisiae dse1pr::URA3 reporter, 5-FOA growth OD615, 2 d; analog-sensitive cbk1-as2 kinase mutant strain; inhibition, % at 50 µM; actives 1.8% (n = 190,000); AID 868, 2007;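 active = inhibition above a set limit, 3 SD over mean compound inhibition, cut at about 8.4% in these data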;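 note: 0% = DMSO-only wells with no growth and 100% = 10 µM 1-NA-PP1 full growth; inhibition rescues growth on 5-FOA so higher OD means more RAM inhibition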
# BB579 growth dn: growth inhibitors of yeast BB579 in restrictive medium, primary screen, yeast lifespan-shortening project, S. cerevisiae; OD615, 48 h; inhibition, % at 10 µM; actives 0.51% (n = 140,000);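 active = inhibition above a set limit, 3 SD over the mean compound inhibition, cut at about 44% in these data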
#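 System: Saccharomyces cerevisiae DeaD strain BB579, replicative lifespan model yeast. Buffer or medium: restrictive glucose-based CSMM-D medium. Doses: one dose, 10 µM compound with 0.25% DMSO. Timing: 4 h preincubation and 48 h exposure at 30 °C. Detection: turbidity as optical density at 615 nm. Benchmarks: amphotericin B 10 µg/mL, positive.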
# Measles CPE: compounds protecting cells from measles virus cytopathic effect, primary screen, measles RdRp inhibitor project, single point, MLSMR library, absorbance; Measles virus-infected cells, CPE protection; protection (pct of control), % at 4 µM; actives 1.5% (n = 140,000); AID 841, 2007; in the data active = protection mostly above about 24%, no sharp cut-off; inactive = mostly below about 26%
# RAM efflux-def: 5-FOA growth of efflux-deficient control yeast, dose response, counter-screen for RAM network inhibitor project, S. cerevisiae, OD615; max inhibition, %; S. cerevisiae efflux-deficient reporter strain, 5-FOA growth OD615, 2 days; shares compounds with RAM network inh; 1,200 tested, under 10 active; call rule not given here;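 note: plate controls were vehicle for no effect and reference inhibitor for full effect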
# * hit, by the source's call; . = no result shown. This is a sample that favours compounds with a hit; in the whole collection about 3.6% have one here.
SMILES,Yeast lifespan up,RAM network inh,BB579 growth dn,Measles CPE,RAM efflux-def
COc1ccc(C)cc1NC(=O)c1c(C)nn(Cc2ccccc2)c1Cl,-5,13*,-46,8,3
CCOC(=O)Cc1csc(NC(=O)c2c(O)c3ccccc3n(CCC(C)C)c2=O)n1,.,12*,.,.,3
CC(=O)NC1CC2CCCC(C1)N2 (stereo unspecified),-3,-1,-16,28,.
CCN1C(=O)C(=Cc2cc(C)n(C3CC3)c2C)C(=O)N(CC)C1=S,1,4,-53,41,.
Cc1ccccc1CN1CCN(C(=O)Cc2ccccc2)CC1,.,1,.,.,.
O=P1(Nc2cccnc2)COc2ccccc2OC1,-4,1,-11,12,.
O=C(COc1ccccc1)c1cn(Cc2ccccc2)c2ccccc12,0,12*,-25,5,5
